Peptide text beside a SMILES is read from it. * marks the point of attachment. Cbz = O=C(OCc1ccccc1)*
Columns and labels:
[1] = target: Transcription factor p65 (Human, UniProt Q04206); assay: Inhibition of TNF-alpha-stimulated human NF-kappaB p65 RelA subunit nuclear translocation in HUVEC
In short: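 HUVEC (fewer than 8 passages) were seeded at 3,000 cells/well. Compounds were added in 8-point series, either from 10 µM final in media with 0.33% DMSO diluted 1:3, or from 8 µM diluted 1:2. After 3.5 h with compound, cells were stimulated with […] for 30 min. Cells were then fixed, permeabilized, stained with Hoechst and with anti-p65 plus an Alexa 647 secondary, and imaged automatically. IC50 is from curve fitting of one experiment run in triplicate, with BAY 11-7082 as the positive control.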

[2] = Induction of human IkappaBalpha stabilization in OCI-Ly3 cells by green light emiting IkappaBalpha-fused luciferase reporter gene assay
[3] = Induction of human IkappaBalpha stabilization in OCI-Ly3 cells assessed as ratio of green light emiting IkappaBalpha-fused luciferase expression to red light emiting native luciferase expression

Transcription factor p65, sequence (Q04206 whole entry): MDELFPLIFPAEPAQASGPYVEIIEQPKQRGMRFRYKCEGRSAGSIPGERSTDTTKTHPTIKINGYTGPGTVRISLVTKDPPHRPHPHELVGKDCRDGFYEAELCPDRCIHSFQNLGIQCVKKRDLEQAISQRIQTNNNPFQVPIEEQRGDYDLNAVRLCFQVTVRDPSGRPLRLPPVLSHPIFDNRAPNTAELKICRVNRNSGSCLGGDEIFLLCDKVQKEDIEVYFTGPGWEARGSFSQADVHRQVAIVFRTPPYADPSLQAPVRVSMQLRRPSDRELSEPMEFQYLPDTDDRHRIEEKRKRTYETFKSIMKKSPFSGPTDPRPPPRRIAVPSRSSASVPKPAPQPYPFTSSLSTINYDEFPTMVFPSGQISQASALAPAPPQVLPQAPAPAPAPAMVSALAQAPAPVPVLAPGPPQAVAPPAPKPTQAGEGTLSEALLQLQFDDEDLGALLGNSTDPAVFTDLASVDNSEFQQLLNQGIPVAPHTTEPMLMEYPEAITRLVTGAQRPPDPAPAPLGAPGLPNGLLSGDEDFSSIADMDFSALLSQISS

COc1ccc2c(c1)-c1ccc3cccnc3c1NS2(=O)=O
IC50 [1]: 1 µM
EC50 [2]: 1.3 µM
EC50 [3]: 1.4 µM

Cc1ccc2ccc3c(c2n1)NS(=O)(=O)c1ccc(C(F)(F)F)cc1-3
IC50 [1]: 1.2 µM
EC50 [2]: 8.9 µM
EC50 [3]: 7.2 µM

COc1ccc2c(c1)-c1ccc3ccc(C)nc3c1NS2(=O)=O
IC50 [1]: 2.5 µM
EC50 [2]: 3.7 µM
EC50 [3]: 3.4 µM

COc1cc2ccc(C)nc2c2c1-c1cc(C)ccc1S(=O)(=O)N2
IC50 [1]: 0.9 µM
EC50 [2]: 1.4 µM
EC50 [3]: 2.3 µM

Cc1cnc2c3c(ccc2c1)-c1ccccc1S(=O)(=O)N3
EC50 [2]: 7 µM
EC50 [3]: 10 µM

O=S1(=O)Nc2c(ccc3cccnc23)-c2cc(Cl)ccc21
IC50 [1]: 1.1 µM
EC50 [2]: 1.1 µM
EC50 [3]: 11 µM

O=S1(=O)Nc2c(ccc3cccnc23)-c2cc(F)ccc21
IC50 [1]: 1.7 µM
EC50 [2]: 4.1 µM
EC50 [3]: 12 µM

COc1cc2cccnc2c2c1-c1cc(C)ccc1S(=O)(=O)N2
IC50 [1]: 1.2 µM
EC50 [2]: 1.3 µM
EC50 [3]: 1.6 µM

Cc1ccc2c(c1)-c1ccc3cccnc3c1NS2(=O)=O
IC50 [1]: 0.6 µM
EC50 [2]: 0.5 µM
EC50 [3]: 0.8 µM

Cc1ccc2cccc(NS(=O)(=O)c3ccc(Cl)s3)c2n1
IC50 [1]: 1 µM
EC50 [2]: 1.4 µM
EC50 [3]: 2.1 µM

O=S(=O)(Nc1cccc2cccnc12)c1ccc(Br)s1
IC50 [1]: 1.1 µM
EC50 [2]: 5.9 µM
EC50 [3]: 6.8 µM

O=S(=O)(Nc1cccc2cccnc12)c1ccc(Cl)s1
IC50 [1]: 1.3 µM
EC50 [2]: 2.7 µM
EC50 [3]: 2.7 µM

COc1cc(NS(=O)(=O)c2ccc(C)cc2N)c2nc(C)ccc2c1
EC50 [2]: 9.4 µM
EC50 [3]: 3 µM

COc1cc(NS(=O)(=O)c2ccc(C)cc2N)c2ncccc2c1
IC50 [1]: 1 µM
EC50 [2]: 4 µM
EC50 [3]: 4 µM

Nc1ccccc1S(=O)(=O)Nc1cccc2cccnc12
IC50 [1]: 2 µM
EC50 [2]: 11 µM
EC50 [3]: 8.5 µM

COc1cc(NS(=O)(=O)c2ccc(C)cc2)c2nc(C)ccc2c1
IC50 [1]: > 10 µM
EC50 [2]: 20 µM
EC50 [3]: 20 µM

COc1cc(NS(=O)(=O)c2ccc(C)cc2[N+](=O)[O-])c2nc(C)ccc2c1
EC50 [2]: > 10 µM
EC50 [3]: > 57 µM

COc1cc(NS(=O)(=O)c2ccc(C)cc2[N+](=O)[O-])c2ncccc2c1
IC50 [1]: 2.1 µM
EC50 [2]: 6.8 µM
EC50 [3]: 7.6 µM

O=[N+]([O-])c1cc(C(F)(F)F)ccc1S(=O)(=O)Nc1cccc2cccnc12
IC50 [1]: 3.7 µM
EC50 [2]: 3.6 µM
EC50 [3]: 20 µM

Cc1ccc([N+](=O)[O-])cc1S(=O)(=O)Nc1cccc2cccnc12
IC50 [1]: 1.6 µM
EC50 [2]: 1 µM
EC50 [3]: > 10 µM

Cc1ccc2cccc(NS(=O)(=O)c3ccccc3[N+](=O)[O-])c2n1
IC50 [1]: 3.8 µM
EC50 [2]: 6.8 µM
EC50 [3]: 8 µM

O=[N+]([O-])c1ccc(S(=O)(=O)Nc2cccc3cccnc23)cc1
IC50 [1]: 1.5 µM
EC50 [2]: 6.5 µM
EC50 [3]: 17 µM

Cc1ccc2ccc3c(c2n1)NS(=O)(=O)c1ccc(O)cc1-3
IC50 [1]: 10 µM
EC50 [2]: 8 µM
EC50 [3]: 11 µM

O=S1(=O)Nc2c(ccc3cccnc23)-c2cc(C(F)(F)F)ccc21
IC50 [1]: 1 µM
EC50 [2]: 0.7 µM
EC50 [3]: 1 µM

Cc1ccc2cccc(NS(=O)(=O)c3ccc(Br)s3)c2n1
IC50 [1]: 1.4 µM
EC50 [2]: 6.1 µM
EC50 [3]: 6.4 µM

O=S(=O)(Nc1cccc2cccnc12)c1cccs1
IC50 [1]: 3.6 µM
EC50 [2]: 5.3 µM
EC50 [3]: 9 µM

Cc1ccc2cccc(NS(=O)(=O)c3ccccc3N)c2n1
IC50 [1]: 2.8 µM
EC50 [2]: 8 µM
EC50 [3]: 8 µM

COc1ccc(S(=O)(=O)Nc2cccc3ccc(C)nc23)c([N+](=O)[O-])c1
IC50 [1]: 1 µM

Cc1ccc2cccc(NS(=O)(=O)c3cc([N+](=O)[O-])ccc3C)c2n1
EC50 [2]: > 20 µM
EC50 [3]: > 57 µM

Cc1ccc2cccc(NS(=O)(=O)c3ccc(C(F)(F)F)cc3[N+](=O)[O-])c2n1
IC50 [1]: 1.1 µM
EC50 [2]: 10 µM
EC50 [3]: 3.6 µM

Cc1ccc2cccc(NS(=O)(=O)c3cccc([N+](=O)[O-])c3)c2n1
IC50 [1]: 0.9 µM
EC50 [2]: 6 µM
EC50 [3]: 13 µM

COc1cnc2c3c(ccc2c1)-c1ccccc1S(=O)(=O)N3
IC50 [1]: 2.5 µM

O=[N+]([O-])c1ccccc1S(=O)(=O)Nc1cccc2cccnc12 [2-nitro-N-quinolin-8-yl-benzenesulfonamide]
IC50 [1]: 3.2 µM
EC50 [2]: 11 µM
EC50 [3]: 12 µM

O=S1(=O)Nc2c(ccc3cccnc23)-c2ccccc21 [5H-quinolino[8,7-c][1,2]benzothiazine 6,6-dioxide]
IC50 [1]: 1 µM
EC50 [2]: 2.2 µM
EC50 [3]: 2.6 µM

Cc1ccc(S(=O)(=O)/C=C/C#N)cc1 [BAY-11-7082]
IC50 [1]: 3 µM

O=S(=O)(Nc1cccc2cccnc12)c1ccccc1 [N-(quinolin-8-yl)benzenesulfonamide]
IC50 [1]: > 10 µM
EC50 [2]: 17 µM
EC50 [3]: 20 µM

CC(C)C[C@@H](C=O)NC(=O)[C@H](CC(C)C)NC(=O)[C@H](CC(C)C)NC(=O)OCc1ccccc1 [{1-[(S)-(S)-1-((S)-1-Formyl-3-methyl-butylcarbamoyl)-3-methyl-butylcarbamoyl]-3-methyl-butyl}-carbamic acid benzyl ester] (Cbz-Leu-Leu-Leu-aldehyde)
EC50 [2]: 1 µM
EC50 [3]: 5.2 µM

— BindingDB's records for doi:10.1016/j.bmcl.2007.10.100 (Columbia University, 2008)
